Data on twelve compounds can be found in PubChem BioAssay.

For orientation: inhibition means the change of the read-out against control, counted positive when it falls.

Assay [1] is described as follows: inhibitors of TNFa-induced NFkB p65 translocation, primary screen, imaging, HUVEC, MLSMR starter and 10KST1 sets (AID 438;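 active means inhibition above 20% together with a positive visual image hit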;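 further: compound added about 3h40 before a 20 min TNFalpha stimulation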;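 on inhibition: signal is the nuclear over cytoplasmic p65 intensity ratio per well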). The settings on record: HUVEC TNFa-induced p65 nuclear translocation; cell count: measured here: nuclei count (cytotoxicity indicator), at 2.08 µM; inhibition: at 2 µM, stronger effect = higher value, 0% TNFa-plus-vehicle, 100% no-TNFa wells.
A short description of assay [2]: endothelial E-selectin expression blockers – imaging, HUVEC, immunofluorescence, MLSMR starter and 10KST1 sets, primary screen (AID 487;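 active means visually confirmed hit in the image check and inhibition above 20%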;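 on inhibition: signal is fraction of cell area covered by stained E-selectin grains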;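 on nuclei count: 100% = median nuclei count of all wells on the same plate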). The settings on record: HUVEC TNFalpha-induced E-selectin immunofluorescence imaging, at 2 µM; inhibition: stronger effect = higher value; nuclei count: measured here: cell number, toxicity.
The nature of assay [3]: Primary imaging screen for DUSP6 inhibitors that restore phospho-Erk in transfected HeLa cells, chemical complementation (AID 609;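 active means compounds giving at least 50% inhibition in the cell-based MKP-3 phosphatase rescue imaging test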;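 on inhibition: phospho-Erk level distribution per well compared with pooled transfected vehicle control wells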). The following applies: HeLa MKP-3 transfected, phospho-Erk imaging KS statistic, at 10 µM, cells stimulated with TPA for 15 min.
Assay [4] has as its target Dual specificity protein phosphatase 6 (Homo sapiens) (UniProt Q16828). Described as above. The following applies: HeLa MKP-3 transfected, phospho-Erk imaging KS statistic; at 10 µM; stronger effect = higher value; cells stimulated with TPA for 15 min.
The target in assay [5] is Voltage-gated potassium channel subunit beta-2 (Rattus norvegicus) (UniProt P62483). As to the kind of experiment: inhibitors of rat Kvbeta2 reductase activity – biochemical, NADPH fluorescence, primary screen (AID 622;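 active means fluorescence slope higher than the sample average by over 3 SD, cut at about -0.22 in these data, passing the limit was not always enough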;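 further: slope of raw intensity against log time taken from 70 to 1610 s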). The settings on record: recombinant KvBeta, 4-cyanobenzaldehyde reduction, at 10 µM, stronger effect = higher value.
Sequence of Voltage-gated potassium channel subunit beta-2 (Rattus norvegicus) (P62483 whole entry, looked up): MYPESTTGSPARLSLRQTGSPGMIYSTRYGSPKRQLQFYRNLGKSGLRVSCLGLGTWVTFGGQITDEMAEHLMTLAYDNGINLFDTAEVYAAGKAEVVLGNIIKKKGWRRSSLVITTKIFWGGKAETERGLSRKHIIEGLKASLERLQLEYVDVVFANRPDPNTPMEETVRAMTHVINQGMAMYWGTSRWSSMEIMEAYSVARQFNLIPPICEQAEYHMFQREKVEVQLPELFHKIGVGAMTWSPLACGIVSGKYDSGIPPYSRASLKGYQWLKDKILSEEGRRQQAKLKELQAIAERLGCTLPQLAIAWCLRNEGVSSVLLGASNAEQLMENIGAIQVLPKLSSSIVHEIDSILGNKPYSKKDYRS
The target is the same in assay [6]. As to the kind of experiment: enhancers of rat Kvbeta2 NADPH turnover – biochemical, NADPH fluorescence, primary screen (AID 623).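 Further: fluorescence intensity change per second fitted from 20 to 320 s.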 The settings on record: Recombinant KvBeta, NADPH fluorescence decrease slope, 10 min; at 10 µM; stronger effect = lower value.
Assay [7] has as its target Alpha-2C adrenergic receptor (Homo sapiens) (UniProt P18825). As to the kind of experiment: compounds altering alpha2C-coupled GIRK flux – cell-based, HEK293 alpha2C/GIRK1/2, thallium flux, primary screen (AID 624;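 active means fluorescence slope after compound addition differing from the mean of all screened samples at 99.7% confidence, in either direction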;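 further: slope of fluorescence ratio to pre-addition baseline per second over 15 to 24 s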). The following applies: thallium flux BTC fluorescence, at 10 µM, actives lie on both sides.
A short description of assay [8]: inhibitors of larval lipid processing in zebrafish, primary screen, whole organism, PED6 fluorescence, gall bladder and intestine (AID 686;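 active means a full or partial loss of lipid-probe fluorescence in the fish gall bladder, intestine or both, judged by eye; inactive means no fluorescence loss, or compound toxic to the fish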;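 further: larvae 5 to 7 days old with five fish per well; signal comes from phospholipase A2 cleavage of quenched PED6 carried via bile; overnight exposure to compound and PED6 before scoring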). The following applies: Zebrafish larvae PED6 lipid processing, fluorescence scoring; screened at 20 µM (by protocol). A digest of the protocol:
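System: live zebrafish larvae aged 5-7 days, whole organism; measure: graded gall bladder and intestinal fluorescence inhibition per well; incubation: overnight exposure; reagent: ingested quenched lipid PED6 at 100 nM; signal: By-eye fluorescence microscopy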

Assay [9] in a line: loss of swimming-algae plug formation – whole organism, Chlamydomonas reinhardtii, WT vs cilia-less mutant, absorbance, 96-well, primary screen (AID 463189;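 active means inhibition at or above 50% relative to wild type and mutant plate controls; inactive means inhibition below 50%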;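 further: 0% = wild type cc124 cells in DMSO and 100% = ciliumless bld1 mutant cells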). The following applies: Chlamydomonas reinhardtii gravitaxis, OD600 absorbance, 2 days; at 10 µM; stronger effect = higher value.
The mark [10] stands for this setting: measured here: cell density z-score.
Setting [11] is: measured here: nuclear c-Myc green intensity z-score.
The mark [12] stands for this setting: measured here: nuclear pErk red intensity z-score, stronger effect = higher value.

Active and inactive are the calls of the source.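 How the source made its calls, unless noted: active means NADPH fluorescence slope more negative than the mean of all samples by about 3 SD, 99.7% confidence; inactive means the rest.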

Sequence of Alpha-2C adrenergic receptor (Homo sapiens) (P18825 whole entry, looked up): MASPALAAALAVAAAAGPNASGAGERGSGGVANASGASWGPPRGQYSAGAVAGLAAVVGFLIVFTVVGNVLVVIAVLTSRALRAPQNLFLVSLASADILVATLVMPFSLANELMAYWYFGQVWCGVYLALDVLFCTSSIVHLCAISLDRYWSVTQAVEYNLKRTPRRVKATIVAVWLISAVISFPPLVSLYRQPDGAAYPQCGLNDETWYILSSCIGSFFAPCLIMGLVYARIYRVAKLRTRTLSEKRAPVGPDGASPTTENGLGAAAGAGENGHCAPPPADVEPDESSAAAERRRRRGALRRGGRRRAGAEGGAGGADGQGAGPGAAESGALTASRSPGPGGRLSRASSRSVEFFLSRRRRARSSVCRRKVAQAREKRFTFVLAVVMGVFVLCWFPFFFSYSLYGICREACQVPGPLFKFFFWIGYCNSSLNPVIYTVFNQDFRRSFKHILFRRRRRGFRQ
Sequence of Dual specificity protein phosphatase 6 (Homo sapiens) (Q16828 whole entry, looked up): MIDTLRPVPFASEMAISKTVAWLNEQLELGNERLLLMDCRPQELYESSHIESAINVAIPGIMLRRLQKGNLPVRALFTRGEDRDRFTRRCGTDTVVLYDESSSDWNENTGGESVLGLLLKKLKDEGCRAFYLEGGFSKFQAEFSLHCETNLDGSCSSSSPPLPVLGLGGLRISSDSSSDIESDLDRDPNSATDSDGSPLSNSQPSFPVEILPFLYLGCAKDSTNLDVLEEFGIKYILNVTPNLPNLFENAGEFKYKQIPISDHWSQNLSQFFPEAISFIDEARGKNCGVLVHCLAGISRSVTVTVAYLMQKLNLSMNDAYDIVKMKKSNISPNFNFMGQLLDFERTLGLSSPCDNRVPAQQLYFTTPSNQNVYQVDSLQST

`CC(C)(C)c1ccc(C(=O)C=[N+]=[N-])cc1`: the cell count in [1] is 519. The inhibition in [1] is -4.7% (inactive); in assay [2], -112% (inactive); in assay [4], 3.97% (inactive); in assay [9] it was 2.22% (inactive). Further, the nuclei count in assay [2] is 60.8%. Also, the z-score in assay [3] (setting [10]) is -1.12; in assay [3] (setting [11]) it was -0.668; in assay [3] (setting [12]) it was -0.2. For the same compound, the fluorescence slope in [5] is -0.524 (inactive). Also, in assay [6], the NADPH fluorescence slope is -6.4e-05 (inactive). The slope in assay [7] is 0.00701 (inactive). Further, the compound was classed as inactive in assay [8].

Regarding `Cc1ccc(C)n1Cc1ccc(C(=O)O)cc1`, the cell count in assay [1] stood at 645. Also, the inhibition in assay [1] was 1.9% (inactive); in assay [2], -32.8% (inactive); in assay [4] it was -6.86% (inactive); in [9], -3.17% (inactive). Besides, the nuclei count in assay [2] was 154%. The z-score in assay [3] (setting [10]) is 1.01; in assay [3] (setting [11]), 0.014; in [3] (setting [12]), -0.0334. Besides, the fluorescence slope in assay [5] is -0.401 (inactive). Besides, the NADPH fluorescence slope in assay [6] is -4.4e-05 (inactive). The slope in assay [7] is 0.00514 (inactive). Moreover, the outcome in assay [8] was inactive.

With `CCCc1[nH]nc2c1C(c1cccc(OC)c1)C(C#N)=C(N)O2` (stereo unspecified), the cell count in assay [1] amounted to 653. For the same compound, the inhibition in assay [1] was -18% (inactive); in assay [2] it was 32.3% (inactive); in [4], 1.04% (inactive); in assay [9] it was 11.7% (inactive). Further, the nuclei count in assay [2] is 178%. Moreover, the z-score in assay [3] (setting [10]) was -0.436; in assay [3] (setting [11]), -0.724; in [3] (setting [12]), 0.801. Moreover, the fluorescence slope in assay [5] was -0.401 (inactive). In addition, the NADPH fluorescence slope in assay [6] is -5.6e-05 (inactive). Moreover, the slope in assay [7] was 0.00438 (inactive). Besides, in assay [8], the compound was classed as inactive.

As for `CCC(=O)Nc1cc(-c2nn(C)c(=O)c3ccccc23)ccc1N1CCCCC1`, in assay [1], the cell count came to 527. The inhibition in assay [1] was -10.5% (inactive); in assay [2], -20.7% (inactive); in [4], -3.5% (inactive); in assay [9] it was 25.8% (inactive). This compound also had a nuclei count in assay [2] of 161%. Further, the z-score in assay [3] (setting [10]) was -0.258; in [3] (setting [11]) it was -0.867; in assay [3] (setting [12]), 0.981. Moreover, the fluorescence slope in assay [5] was -0.373 (inactive). Further, the NADPH fluorescence slope in assay [6] was -2.2e-05 (inactive). The slope in assay [7] was 0.00441 (inactive). In addition, in [8], the call was inactive.

For `CCCCC(C(=O)O)C(C)CC(=O)Nc1cccc(C(=O)O)c1` (stereo unspecified), in assay [1], the cell count turned out to be 630. The inhibition in assay [1] is -4.4% (inactive); in assay [2], -102% (inactive); in [4], 18.6% (inactive); in [9], 0.959% (inactive). For the same compound, the nuclei count in assay [2] was 176%. Further, the z-score in assay [3] (setting [10]) is 0.159; in assay [3] (setting [11]), -1.73; in [3] (setting [12]) it was 0.323. For the same compound, the fluorescence slope in assay [5] was -0.486 (inactive). The NADPH fluorescence slope in assay [6] was -0.000152 (inactive). Further, the slope in assay [7] was 0.00384 (inactive). In addition, in assay [8], the outcome was inactive.

For the compound `CCOc1ccccc1N1CCN(c2nc3ccccc3nc2C(C#N)C(=O)OC(C)C)CC1` (stereo unspecified), the cell count in assay [1] is 451. In addition, the inhibition in assay [1] is -7.4% (inactive); in assay [2] it was -161% (inactive); in [4] it was -10.1% (inactive); in assay [9], 10.3% (inactive). For the same compound, the nuclei count in assay [2] was determined as 148%. The z-score in assay [3] (setting [10]) was -1.19; in [3] (setting [11]), -0.0935; in assay [3] (setting [12]), 0.236. Also, the fluorescence slope in [5] is -0.399 (inactive). Moreover, the NADPH fluorescence slope in assay [6] is -2.9e-05 (inactive). Besides, in [7], the slope is 0.00483 (inactive). Also, in assay [8], the compound was classed as inactive.

As for `Cc1ccc(OCC(=O)N2CCC(N3CCCCCC3)CC2)cc1`, the cell count in assay [1] was determined as 387. In addition, the inhibition is -12% (inactive) in [1], -349% (inactive) in [2], 9.39% (inactive) in assay [4] and 4.12% (inactive) in assay [9]. Further, the nuclei count in assay [2] came out at 176%. Besides, the z-score in [3] (setting [10]) was -0.193; in assay [3] (setting [11]) it was 0.541; in [3] (setting [12]), -0.692. Besides, the fluorescence slope in assay [5] is -0.391 (inactive). Moreover, the NADPH fluorescence slope in assay [6] was -2.1e-05 (inactive). For the same compound, in [7], the slope is 0.00447 (inactive). Also, the compound was called inactive in assay [8].

In the case of `CCn1cc(C(=O)NCCCN(C)C)c(=O)c2cc(F)c(N3CCN(C)CC3)cc21`, in [1], the cell count came to 360. Besides, the inhibition in assay [1] was -2.8% (inactive); in assay [2], -88% (inactive); in [4] it was -7.28% (inactive); in [9] it was 22% (inactive). In addition, the nuclei count in assay [2] worked out at 130%. The results for the z-score in [3] (setting [10]), in [3] (setting [11]) and in [3] (setting [12]) were -0.583, 1.7 and -0.542, respectively. Besides, in [5], the fluorescence slope is -0.286 (inactive). Further, the NADPH fluorescence slope in assay [6] was -5e-06 (inactive). In addition, the slope in assay [7] was 0.00472 (inactive). In addition, the compound was called inactive in assay [8].

On to `O=S(CCc1ccncc1)Cc1ccccc1` (stereo unspecified), for which the cell count in assay [1] worked out at 337. The inhibition in [1] was -23.4% (inactive); in assay [2], -114% (inactive); in assay [4], -14% (inactive); in assay [9] it was -11.4% (inactive). The compound further displayed a nuclei count in assay [2] of 140%. For the same compound, the z-score was -0.83 in assay [3] (setting [10]), 1.38 in [3] (setting [11]) and 2.01 in assay [3] (setting [12]). The fluorescence slope in assay [5] was -0.427 (inactive). In addition, the NADPH fluorescence slope in [6] was -0.000147 (inactive). The slope in assay [7] was 0.00701 (inactive). The outcome in [8] was inactive.

In the case of `Nc1nonc1OCCc1ccccc1`, the cell count in [1] is 540. Also, the inhibition in assay [1] was -5.8% (inactive); in [2] it was -31.5% (inactive); in assay [4] it was -6.06% (inactive); in assay [9] it was -3.19% (inactive). In assay [2], this compound gave a nuclei count of 160%. Moreover, the z-score in assay [3] (setting [10]) was 0.698; in assay [3] (setting [11]), 1.41; in [3] (setting [12]) it was 0.0192. Also, the fluorescence slope in assay [5] was -0.439 (inactive). The NADPH fluorescence slope in assay [6] was -4.6e-05 (inactive). In assay [7], the slope was 0.00604 (inactive). In addition, the compound was classed as inactive in assay [8].

For the compound `c1ccc(OCc2nn3c(-c4ccco4)nnc3s2)cc1`, in [1], the cell count came out at 654. For the same compound, the inhibition in [1] is 3.2% (inactive); in assay [2], -139% (inactive); in assay [4] it was 11.9% (inactive); in assay [9] it was 7.84% (inactive). In assay [2], this compound displayed a nuclei count of 156%. For the same compound, the z-score in assay [3] (setting [10]) was 2.72; in [3] (setting [11]) it was -1.05; in assay [3] (setting [12]), -0.302. Moreover, in assay [5], the fluorescence slope is -0.417 (inactive). Besides, the NADPH fluorescence slope in assay [6] was -0.000108 (inactive). Also, in assay [7], the slope is 0.00597 (inactive). Further, the result in assay [8] was inactive.

Take `COCCOC(=O)C1=C(C)NC(SCC(=O)NC(C)(C)C)=C(C#N)C1c1ccco1` (stereo unspecified): the cell count in assay [1] is 364. Further, the inhibition was -11.5% (inactive) in assay [1], -124% (inactive) in [2], 7.48% (inactive) in assay [4] and 27.7% (inactive) in [9]. The compound further showed a nuclei count in assay [2] of 121%. Moreover, the z-score is 0.297 in [3] (setting [10]), -0.0811 in [3] (setting [11]) and -0.28 in assay [3] (setting [12]). The fluorescence slope in [5] was -0.397 (inactive). Besides, the NADPH fluorescence slope in assay [6] was -4e-05 (inactive). The slope in [7] is 0.00427 (inactive). Also, in [8], the outcome was “inactive; toxic”.
